Bioassay records from PubChem BioAssay.
In the library only some 1.5% were active in any assay of this set; here they are far more common.
C2C12 statin: protects C2C12 myotubes from simvastatin toxicity | ATP luminescence, 48 h; scaled: DMSO 0, geranylgeraniol control 100 | rescue of ATP level, % at 7.49 µM | 0.78% of 330,000 active | AID 602340;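 active = mean ATP rescue above about 67%, or every replicate alone reaching that limit, limit read from the data, passing the limit was not always enough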;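 also: myotubes were challenged with 10 µM simvastatin during compound exposure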
SUMO Mot1 rescue: SUMOylation pathway inhibition by Mot1-301 growth rescue; growth rescue, % at 18.8 µM; 1% of 320,000 active; AID 2716; S. cerevisiae Mot1-301 growth rescue, ATP luminescence, 38.5C; percent above DMSO median, 100 means doubled;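 active = every valid replicate shows activation above 250% relative to neutral control wells; inactive = the rest, any valid replicate at or below 250%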;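 also: OY570 slx delta 5 strain wells were the positive control but not used for scaling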
Cneo AK release: Cryptococcus neoformans lysis via adenylate kinase release; lysis activity, % at 15 µM; 0.2% of 360,000 active; C. neoformans lysis, adenylate kinase release luminescence, 4 h; normalised: neutral wells 0, clomiphene wells 100; AID 651654;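 active = mean lysis activity across replicates of at least 80%, whatever share of replicates individually reach that level; inactive = mean lysis activity below 80%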
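Test system: log-phase Cryptococcus neoformans yeast cells; Quantity: yeast cell density of 5 × 10^6 cells/mL; Buffer or medium: YPD; Doses: single compound concentration per well; Timing: 4 h at 37 °C static, read 1 h later; Measured by: AK luminescence; Read-out basis: lysis from increased AK signal; Control set: Clomiphene as positive control.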
Starred values were filed as active, the others as inactive; ? = inconclusive; . = no result shown.

SMILES	C2C12 statin	SUMO Mot1 rescue	Cneo AK release
COc1ccc(C(C)(O)c2nc(-c3ccc(OC)c(OC)c3)cs2)cc1 (centres undefined)	31	.	0
CC12CCC(=O)N1C(C(=O)Nc1cccc3ccccc13)CS2 (centres undefined)	10	-9	2
Fc1cccc(CN2CCN3CCCC3C2C2CCCCC2)c1 (centres undefined)	129*	452	10
C[C@@H]1CN([C@@H](C)CO)C(=O)c2cc(NC(=O)Cc3cn(C)c4ccccc34)ccc2O[C@H]1CN(C)Cc1ccncc1	-1	.	56
Cc1ccc([C@@H]2CC=C(C(=O)O)[C@H](c3ccc(Cl)cc3)N2S(=O)(=O)c2ccc(C)cc2)cc1	-18	4	-5
Cc1ccc(-c2cnc3cc(C)nn3c2)cc1	.	-8	.
CCOc1cccc(/C=N/N2C(C)CCCC2C)c1O (centres undefined)	-2	10	-3
CCCCNC(=O)C1CCN(Cc2ccccn2)CC1	6	303*	0
COc1cccc(C(=O)NC(=S)Nc2ccccc2N2CCOCC2)c1	4	9	36
Cc1cc(C(=O)COc2ccccc2C(N)=O)c(C)n1C	-4	-15	.
O=C(O)c1ccc(/C=N\Nc2ccccn2)cc1	.	-19	.
CC(C)NC(=O)Nc1ccc2c(c1)CC(=O)N([C@H](C)CO)C[C@H](C)[C@H](CN(C)S(=O)(=O)c1ccc(Cl)cc1)O2	-16	.	89*
COc1ccc(S(=O)(=O)NCc2ccccc2)cc1	2	-5	0
Cc1nc(NC(=O)CN2CCN(c3ccccc3F)CC2)sc1C(=O)N(C)C	3	-12	-10
COc1ccccc1NC(=O)N[C@H]1CC[C@H](CCn2cc(-c3ccccc3OC)nn2)O[C@@H]1CO	-10	.	2
O=C(Cn1cnc2ccccc2c1=O)N1CCc2ccccc2C1	.	498*	.
O=C(Nc1ccccc1)N1CCCCN2[C@H](C1)[C@@H](c1ccc(Br)cc1)[C@@H]2CO	8	.	1
O=C(c1ccccc1)C(CN1CCCCC1)c1ccccc1 (centres undefined)	11	.	4
O=C(CC1CC1)Nc1ccc2c(c1)[C@@H]1C[C@H](CC(=O)N3CCOCC3)O[C@@H](CO)[C@@H]1O2	-3	.	-3
COc1cccc(-n2nnc3c(=O)n(CC(=O)N4CCC(C)CC4)cnc32)c1	2	-3	-3
O=C(Cc1ccccc1)N/N=C/c1cccnc1	10	313*	-2
CO[C@@H]1CN(C)C(=O)c2ccc(NC(=O)C3CC3)cc2OC[C@@H](C)N(Cc2nccs2)C[C@H]1C	-8	.	0
O=c1c2c3c(sc2nc2n1CCCS2)CCCC3	114*	138	1
CCC(Sc1nc(C)cc(C)n1)C(=O)Nc1cc(C)on1 (centres undefined)	.	-8	.
CNC[C@@H]1Oc2ncc(-c3ccccc3C)cc2C(=O)N([C@H](C)CO)C[C@H]1C	0	.	4
SMILES	C2C12 statin	SUMO Mot1 rescue	Cneo AK release
C[C@@H]1CCCCO[C@H](CN(C)S(=O)(=O)c2ccccc2)[C@@H](C)CN([C@@H](C)CO)C(=O)c2cc(NC(=O)C3CCCCC3)ccc2O1	.	.	-2
CCNC(=O)C[C@@H]1CC[C@@H]2[C@@H](COc3ccc(NC(=O)c4cc(C)on4)cc3C(=O)N2C)O1	-7	.	3
Cc1ccc(S(=O)(=O)N2CCCSCC2)cc1	114*	-25	-3
CCOc1ccc(S(=O)(=O)N2CCN(Cc3ccc4c(c3)OCO4)CC2)cc1Cl	22	386*	-3
C/C(=N\NC(N)=O)c1ccc(Cl)s1	5	-26	0
Cc1cc(C)n(-c2ccc(C(=O)NC(C)C)cc2)n1	2	6	-2
O=c1c2[nH]c3cccc(Cl)c3c2ncn1CCN1CCCCC1	103*	-12	.
CC(C)NC(=O)Nc1ccc2c(c1)C(=O)N([C@@H](C)CO)C[C@H](C)[C@@H](CN(C)Cc1ccc3c(c1)OCO3)OCCCC[C@@H](C)O2	.	.	102*
CC(C)(C)c1ccc(S(=O)(=O)C(C)(C)C)cc1	-4	18	0
C[C@H](CO)N1C[C@H](C)[C@H](CN(C)C(=O)Nc2ccc(F)cc2)Oc2ncc(C3=CCCC3)cc2C1=O	22	.	0
Cc1ccc2c(c1)N(CC(=O)NC1CCCC1)C(=O)C(C)O2 (centres undefined)	3	-7	0
CCSC1=N/C(=C\c2ccc3c(c2)OCO3)C(=O)S1	97*	89	-1
C[C@H](O)C#Cc1ccc2c(c1)O[C@H](CN(C)Cc1ccncc1)[C@@H](C)CN([C@H](C)CO)S2(=O)=O	2	.	4
CS(=O)(=O)N1CCN(C(=O)c2cc(-c3ccncc3)nc3ccc(Cl)cc23)CC1	108*	4	1
CCOC(=O)c1cnn(-c2ncnc3sc(C)c(C)c23)c1N	81*	127	3
Cc1cc(=O)oc2c(C)c(OCC(=O)N3CCN(c4ccc(F)cc4)CC3)ccc12	-1	-15	-2
CCOC(=O)c1nn(-c2ccc(F)cc2)c(C)c1C(C)=O	74*	-13	1
C/C=C/c1ccc([C@H]2[C@@H](C#N)N(S(=O)(=O)c3cccc(F)c3)[C@H]2CO)cc1	-24	.	91*
COc1cccc(S(=O)(=O)Nc2ccc3c(c2)[C@H]2C[C@H](CC(=O)NCc4cccc(F)c4)O[C@H](CO)[C@H]2O3)c1	0	.	-1
Cc1nnsc1NC(=O)OCc1ccccc1Cl	0	4	.
CC(=O)N1CCc2cc(S(=O)(=O)NCCCN3CCN(Cc4ccccc4)CC3)ccc21	-3	-4	-2
O=C(NC(=S)Nc1nc(-c2ccc(Br)cc2)cs1)c1cccnc1	254*	-17	.
COc1ccc(-c2csc(C(C)(O)c3ccccc3)n2)cc1OC (centres undefined)	112*	.	-3
COc1ccc(C(=O)Nc2cc(Cl)ccc2OC(=O)c2ccc(OC)cc2)cc1	10	-8	0
COCC#Cc1cnc2c(c1)C(=O)N([C@H](C)CO)C[C@@H](C)[C@H](CN(C)C(=O)c1cccnc1)O2	0	.	-3
SMILES	C2C12 statin	SUMO Mot1 rescue	Cneo AK release
Cc1ccc(S(=O)(=O)Nc2ccc3c(c2)CC(=O)N([C@H](C)CO)C[C@H](C)[C@H](CN(C)S(=O)(=O)c2ccc(C)cc2)O3)cc1	?	.	-2
COC(=O)C(Cc1ccc(OC(=O)c2ccc(C(F)(F)F)cc2)cc1)N1Cc2ccccc2C1=O (centres undefined)	-3	-4	2
CO[C@H]1CN(C)C(=O)c2ccc(NS(=O)(=O)c3ccccc3)cc2OC[C@@H](C)N(Cc2nccs2)C[C@H]1C	-2	.	1
CCOC(=O)CNC=C(C(=O)OCC)C(=O)OCC	25	-9	-4
COc1ccc(C(=O)Nc2ccccc2C(=O)N2CCCCCC2)cc1	8	-2	-1
CN(CCO)C(=O)c1ccc(-c2nn(C)c(=O)c3ccccc23)cc1	.	6	.
COc1ccc(/C=C/c2nc3ccccc3n2Cc2ccccc2OC)cc1	.	323*	.
N#CCCN1CCNCC1	132*	108	-2
